The text below walks through data of paper PMC4878416 (Diabetes, 2016).

A word on the remaining activity: it is what remains of the control signal, in per cent. As usually defined, the IC50 is the concentration at which inhibition is half-maximal.

Each structure is given as a SMILES string.

The subject of assay [1] is human β-cells. Kind of assay: EdU incorporation proliferation assay in dissociated human islet cells. The class given is cell-based. The gist of the method:
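Human islets dissociated in Accutase (5,000 IEQ/mL, 37°C, 20 min), resuspended in CMRL complete medium and seeded at ~30,000 (96-well) or ~15,000 (384-well) cells per well. EdU was present throughout the 6-day treatment, including FK506 cotreatment. Cells were fixed (3% PFA), permeabilised (0.2% Triton X-100) and stained for C-peptide and DAPI. EdU+ β-cells were scored by automated imaging and manually; 4 wells, 9 fields each; mean ± SD; two-tailed t test vs DMSO.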

The target in assay [2] is DYRK1A (Homo sapiens, UniProt Q13627). Kind of assay: Biochemical assay for DYRK1A activity using the purified catalytic domain.
Assay [3] addresses T1, tyrosine kinase TXK (Homo sapiens, UniProt P42681).
T1 sequence (P42681 1-527): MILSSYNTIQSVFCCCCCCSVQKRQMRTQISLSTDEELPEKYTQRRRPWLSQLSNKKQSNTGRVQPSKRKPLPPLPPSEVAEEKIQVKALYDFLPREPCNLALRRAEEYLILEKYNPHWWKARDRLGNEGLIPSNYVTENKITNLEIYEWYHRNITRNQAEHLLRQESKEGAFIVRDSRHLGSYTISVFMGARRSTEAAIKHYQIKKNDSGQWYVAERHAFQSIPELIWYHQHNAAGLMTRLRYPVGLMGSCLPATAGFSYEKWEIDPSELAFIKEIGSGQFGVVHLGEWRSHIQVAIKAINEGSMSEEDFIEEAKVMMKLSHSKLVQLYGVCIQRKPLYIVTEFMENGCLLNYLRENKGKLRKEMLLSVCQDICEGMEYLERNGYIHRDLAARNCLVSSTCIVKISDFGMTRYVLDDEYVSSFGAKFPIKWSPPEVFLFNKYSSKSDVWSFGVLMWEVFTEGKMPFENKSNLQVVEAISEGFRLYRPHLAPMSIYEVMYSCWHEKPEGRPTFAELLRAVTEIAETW
Kind of assay: Human kinome profiling, TXK. The settings on record: read-out: remaining activity TXK. The class given is biochemical. The gist of the method: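 Human kinases profiled by commercial providers under their standard protocols; ATP within 15 μmol/L of the apparent KM for each enzyme.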

Assay [4] concerns the target adenosine kinase. The following applies: read-out: IC50 adenosine kinase; cited from earlier work.
The test system of assay [5] is human islet cells (all cell types). The following applies: cited from earlier work.
Assay [6] deals with p27KIP phosphorylation (S10). Briefly: Western blot of p27KIP phosphorylation. The settings on record: INS-1E cells, 24 or 48 h, 10 μmol/L harmine or 0.5 μmol/L 5-IT. The class given is cell-based, rat. The method in brief:
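Cells were treated after overnight attachment and lysed in RIPA buffer. Western blots were probed for p27KIP S10 phosphorylation, with actin as loading control.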
In general terms: A western blot detects proteins with antibodies after separation by electrophoresis.

On to `COc1ccc2c3c([nH]c2c1)C(C)=NCC3` [harmaline], for which the “effect on EdU incorporation versus vehicle” value in assay [1] (6-day treatment) is given as “no effect”. The “activity toward DYRK1A” value in assay [2] is given as “no activity”.

As to `Nc1ncnc2nc(-c3ccc(N4CCOCC4)nc3)cc(-c3cccc(Br)c3)c12` [ABT-702, 4-amino-5-(3-bromophenyl)-7-(6-morpholinopyridin-3-yl)pyrido[2,3-d]pyrimidine], in assay [1] (tested up to 20 μmol/L, 6-day treatment), the “effect on EdU incorporation” value is “no effect”. For the same molecule, the remaining activity at 0.5 µM in assay [3] turned out to be 60%. The IC50 in assay [4] is 1.7 nM.

As for `COC(=O)C1=C(C)NC(C)=C([N+](=O)[O-])C1c1ccccc1C(F)(F)F` (stereo not shown) [Bay K8644], the “cellular proliferation in human islet cell culture” value in assay [5] is recorded as “induces nonspecific cellular proliferation”.

`COc1ccc2c(c1)[nH]c1c(C)nccc12` [harmine]: the “effect on EdU-positive cells” value in assay [1] (5 and 10 μmol/L, 6-day treatment) was “dose-dependent increase”. Moreover, the p27KIP phosphorylation result in assay [6] is recorded as “decrease”.

With `C=CC[C@@H]1/C=C(\C)C[C@H](C)C[C@H](OC)[C@H]2O[C@@](O)(C(=O)C(=O)N3CCCC[C@H]3C(=O)O[C@H](/C(C)=C/[C@@H]3CC[C@@H](O)[C@H](OC)C3)[C@H](C)[C@@H](O)CC1=O)[C@H](C)C[C@@H]2OC` [FK506], in assay [1] (1 μmol/L FK506 with 1 μmol/L 5-IT), the “effect of cotreatment on 5-IT-induced EdU-positive β-cells” value is on record as “completely blocked”. The “effect of cotreatment on harmine-induced EdU-positive β-cells” value in assay [1] (1 μmol/L FK506 with 10 μmol/L harmine) is “completely blocked”.
